The values that follow come from the EternaBench riboswitch data.

The term apparent Kd denotes a dissociation constant that holds for the conditions of the assay.

For the data set, the system named is MS2 coat protein. Put plainly: apparent Kd, MS2 coat protein; higher = weaker binding; RNA-MaP array; FMN 200 µM where present. A digest of the protocol: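 Designs were transcribed by stalled E. coli RNA polymerase on Illumina sequencing-chip clusters. They were titrated with SNAP-549-labelled MS2 coat protein from 0.7 or 1.5 nM, doubling to 3 µM, without and then with constant ligand. Buffer: 100 mM Tris-HCl pH 7.5, 80 mM KCl, 4 mM MgCl2, BSA, DTT, yeast tRNA, Tween-20. Green signal was normalised to red-channel RNA signal and control-cluster median Fmax. Apparent Kd is the median of filtered per-cluster binding-curve fits.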

The mark [1] stands for this setting: designed as: OFF switch for flavin mononucleotide, no ligand.
The mark [2] stands for this setting: ligand present: flavin mononucleotide, designed as: OFF switch for flavin mononucleotide.
The mark [3] stands for this setting: designed as: ON switch for flavin mononucleotide, no ligand.
The mark [4] stands for this setting: ligand present: flavin mononucleotide, designed as: ON switch for flavin mononucleotide.

For “AAUUCACAUGAGGAUCACCCAUGUCAGGAUAUGGUUUCGCGGGUUUCGGUGCGUGAGGCCAGAAGGGACAGCUA”, the “apparent Kd” value reads like this: under setting [1], 53.3 nM; under setting [2], 72.4 nM.

On to “GGGUACAUCCGAGGAUAUCAUGUAAAUACAUGAGGAUCACCCAUGUCGAUGGAGACAUCGGAGAUUGAGAAGGCCGAUGUACCG”, for which the “apparent Kd” value is, setting by setting: under setting [3], 344 nM; under setting [4], 22.9 nM. The matching figures for “UUGGACGUCGUAGGAUAUGUAGGAUAUUCCUACAUGAGGAUCACCCAUGUUGACAUGGAAGAAGGAGAGAAGGACGAUGUCCAU”: 308 nM and 354 nM. For the sequence “AGGGCGGGAGGAUAUCCAAUAUAUGACAUGAGGAUCACCCAUGUUUCCACUCGUACCUCCGGAGAAGGCCCGCCCA”, the “apparent Kd” value is 24.4 nM under setting [1] and 22.3 nM under setting [2].

With “AAGGACUGAAUAAUAAGUAGAAAUACAUGAGGAUCACCCAUGUAGGAUAUCGUCAGGAAUACUGACGAGAAGGACAUACAGUCC”, the “apparent Kd” value by setting is: under setting [1], 13.6 nM; under setting [2], 16.7 nM. The matching figures for “UGGUGACGUUUCUUCUCGACAUGAGGAUCACCCAUGUAGACAGAGGAUAUCCGAGUUGCCAAUAUGGAGAAGGCUGACUGCGAA”: 6.6 nM and 8.32 nM. The matching figures for “ACAAAACAUGUAGGAUAUCGAUUGCGUCGCGAUCGAGAAGGACAAGAGGGUCACCCUUGUACAUGAGGAUCACCCAUGUCAUGU”: 202 nM and 149 nM. The corresponding values for “CUGAUGUGAGGAUAUCUACGCCAUGUCUUUGACAUGGCGCAAGAGAAGGCACAUGAGGAUCACCCAUGUUCUUC” are 62.9 nM and 723 nM.

With “GAGCGGGAAACAUGAGGAUCACCCAUGUAAUAAAUCCUCAAGUAGGAUAUGCACACGAGAAGUGUGCAGAAGGGCUACCCGGUC”, the “apparent Kd” value by setting is: under setting [1], 29.7 nM; under setting [2], 46.2 nM.

With “UGGUACUAGGGAGGAUAUGGGAAGAUACAUGAGGAUCACCCAUGUUUAAGAAUUCCGAGAGGCAACUAGAAGGCCCUAGUACCU”, the “apparent Kd” value runs as follows: under setting [3], 35.7 nM; under setting [4], 13 nM.

For “AGAAACUACGAGAAGGACAUGUGGUCCUUCAGAAACAUGAGGAUCACCCAUGUAGGAUAUCGUAGUUUCAGGAUCGUGAGAUCA”, the “apparent Kd” value runs as follows: under setting [1], 54.4 nM; under setting [2], 20.8 nM. The matching figures for “GUCAGCUCGUCAGGAUAUACAACACUGCUUCGGCAGUGUAUUAAGAUCACAUGAGGAUCACCCAUGUAGAAGGCACGAGCUGAU”: 7.39 nM and 7.56 nM.

For “UGAAUCAAUACAGGAUAUGGUGACGCACAUGAGGAUCACCCAUGUCCGCAGCGUGCUCAGCACGCCCAGAAGGGUAUUGAUCCG”, the “apparent Kd” value under setting [4] turned out to be 84.8 nM. Consider “UCUUAUUGCAAGGAUAUGCAAUUUAUUUUUUAUGCAGAAGGUGCAACAUGAGGAUCACCCAUGUUUCCGGGCAU”, for which the “apparent Kd” value stood at 13.8 nM under setting [1] and 18.6 nM under setting [2]. For the sequence “UCGUGAAGGACAGGAUAUGGACAUGAGGAUCACCCAUGUACAUGGGAAUGUAUACUGAAUUUGUACUAGAAGGGUUACAUAAAU”, the “apparent Kd” value under setting [1] stood at 29.9 nM and the “apparent Kd” value under setting [2] stood at 20.6 nM. As to “AUCUCGUCAGGAUAUGACUACAUAAAAAAUAAAAAAUGUAGUCAGAAGGGACAUGAGGAUCACCCAUGUACCAA”, the “apparent Kd” value came out at 19.1 nM under setting [1] and 18.4 nM under setting [2].

On to “UUGGACGUCGUAGGAUAUGUAGGAUAUUCGUACAUGAGGAUCACCCAUGUUGACAUGGAAGAAGGACAGAAGGACGAUGUCCAU”, for which the “apparent Kd” value worked out at 12.2 nM under setting [3] and 4.55 nM under setting [4]. Regarding “ACAAGAUCAGGAUAUACAUGAGGAUCACCCAUGUUAAUCCAAAAGGGACUUUCUUUAUGUAGAAGGGAUCUUGU”, the “apparent Kd” value is, setting by setting: under setting [1], 31.2 nM; under setting [2], 85.5 nM. Turning to “UUACAUACAAAGGUACAUGAGGAUCACCCAUGUUUAUUGGGAAGAAGGGUAACAGUAUUACAUAUAUAGGAUAUUUCACAAAUG”, the “apparent Kd” value stood at 90.6 nM under setting [3] and 69.8 nM under setting [4]. Regarding “AGAAAGUGAGGAUAUACAUGAGGAUCACCCAUGUAGAACGAGAGUUAUAAAAAUGGAAGUAGAAGGCACAAAAG”, the “apparent Kd” value runs as follows: under setting [1], 34.3 nM; under setting [2], 37.1 nM. Take “UGUUGUAUUACAGGAUAUCUAGUAUGUUUAUUUAGAGAAGGGUAUUCACAUGAGGAUCACCCAUGUAUAUACGAGGAAGUUGUG”: the “apparent Kd” value runs as follows: under setting [3], 39.1 nM; under setting [4], 42.5 nM. Consider “UGAUAGGACAGAGGAUAUGCGUAUAGUUAUCUCUACAUGAGGAUCACCCAUGUAGAAGGCUGUCCUAUCUAAGUCGGAAACGAC”, for which the “apparent Kd” value reads like this: under setting [1], 5.35 nM; under setting [2], 5.22 nM. The matching figures for “GCGCUGCGUCAGAAGGGCCGAAAAGAGAAGAUGGCAGGAUAUGACAUGAGGAUCACCCAUGUACACGUCGCCAUGGGUGUUGGU”: 184 nM and 36.4 nM. On to “AUUAUUUUCGAAGGAUAUGGAUACAUGAGGAUCACCCAUGUAUAAAAUGAGAUCUAUUAUAUGAUCCAGAAGGUCGUUGUUUAU”, for which the “apparent Kd” value under setting [1] was determined as 35.6 nM and the “apparent Kd” value under setting [2] was determined as 68.8 nM. On to “UUAUGAGCGAUAGGAUAUACUGAGAUUGAAUGGGUAGAAGGAUCGAUCGUGUAGAAGACAUGAGGAUCACCCAUGUUACGGGCC”, for which the “apparent Kd” value was found to be 97 nM under setting [3] and 218 nM under setting [4]. With “AUUAUAUAGAAAGGAUAUUGAUUAUUAUUUUAACAUGAGGAUCACCCAUGUAGCCUUAUGUAUAACAAGAAGGUUCAUUUAUUA”, the “apparent Kd” value by setting is: under setting [1], 75.9 nM; under setting [2], 89.5 nM. As to “GCCAUCGCAUGAGGAUAUGCUCCCGUUUCGGGAGCAGAAGGCAUGUCAUAAGACAUGAGGAUCACCCAUGUAGAUAAGGUGGCA”, the “apparent Kd” value by setting is: under setting [3], 337 nM; under setting [4], 12.7 nM. For the sequence “AUUAUUUAGUGAGGAUAUACAGAUAAAGAGAUUGUAGAAGGCACUUUCCUCAGGACAUGAGGAUCACCCAUGUGUUAAUAAGAU”, the “apparent Kd” value is 72.5 nM under setting [1] and 267 nM under setting [2]. The corresponding values for “AUGCCGUGCAGAGCGCGACGGCGAACAUGAGGAUCACCCAUGUAGGAUAUACUACACAAAGUGUAGUAGAAGGACGUGCAACAC” are 25.5 nM and 34.7 nM. The corresponding values for “GCCUUAUCUGUCAGGAUAUACAAUAAAAUAUUUUUGUAGAAGGGACAUGAGGAUCACCCAUGUACAUUACAUUG” are 42 nM and 262 nM. With “AAUUAAUUAAUACAUGAGGAUCACCCAUGUAAUUAUUAGAUCUAGGAUAUCAGCUCGAUUAGAGCUGAGAAGGAGAUCACAUGU”, the “apparent Kd” value runs as follows: under setting [3], 18.5 nM; under setting [4], 14.8 nM. As for “AAAAGGUUAGGAUAUGCCCGCCGGGUGGGAAGGCCGGGUGGGUAGAAGGGACAUGAGGAUCACCCAUGUAAAAA”, the “apparent Kd” value under setting [1] came to 48.6 nM and the “apparent Kd” value under setting [2] came to 20 nM. The corresponding values for “UAUGUUAGCACAGGAUAUUGUUAUUAUUUAAUUCAAGAAGGGUGUACAUGAGGAUCACCCAUGUUAUGGUUUUAUCUUUUACAA” are 1280 nM and 457 nM. Take “UGUUGUAUUACAGGAUAUCUAGUAUUUUCAUUUAGAGAAGGGUAUUCACAUGAGGAUCACCCAUGUAUAUACGAGGAAGUUGUG”: the “apparent Kd” value by setting is: under setting [3], 43.7 nM; under setting [4], 45.4 nM. The matching figures for “CCACGUCACAUCUACAUGAGGAUCACCCAUGUCAAAAGACAUGAGGAUAUGCAUCCUAAUUGGAUGCAGAAGGCAUGGACGUGG”: 972 nM and 69.7 nM. As for “GCAUAUCAGGGAGGAUAUGACAUGAGGAUCACCCAUGUAAUUAUGGCUCUGUCAGAAGGCCCAUCGUCACUAUAGCGACGAGAA”, the “apparent Kd” value by setting is: under setting [1], 587 nM; under setting [2], 16.9 nM. For “AAAGUGUGAAGCAGGGUGCUACAUGAGGAUCACCCAUGUCGGAGAAGGGCGCCGUUUCGCAUGGUGUAGGAUAUCUGGCGUGCA”, the “apparent Kd” value by setting is: under setting [1], 116 nM; under setting [2], 132 nM.

For “GCGCUUAAACAGAAGGCCAAAUACAUGAGGAUCACCCAUGUCGAAUCAUGGAGGAUAUGUUAUUAAUUACACGCAGAUGAGCGC”, the “apparent Kd” value was determined as 124 nM under setting [3] and 10.7 nM under setting [4]. As to “CGAUUGUAUAGAGGAUAUGUUAUACAUGAGGAUCACCCAUGUGAGGUGGAAAUAUUUAAUUACAUACAGAAGGCUAUACAAUCG”, the “apparent Kd” value runs as follows: under setting [1], 231 nM; under setting [2], 237 nM. For “AGUAAGAUGCAGAAGGUGUCAGCGAGAGCUGCGACAUGAGGAUCACCCAUGUACCGGUGACGGUACAAGGAUAUGCAUCUUACA”, the “apparent Kd” value was found to be 882 nM under setting [3] and 360 nM under setting [4].

In the case of “AUUAAUUAAUUAAUACAUGAGGAUCACCCAUGUAAUAAGAUCAAGGAUAUCAGCUCGAUUAGAGCUGAGAAGGUGAUCACAUGU”, the “apparent Kd” value is, setting by setting: under setting [3], 772 nM; under setting [4], 223 nM. The corresponding values for “GGAGCACAUAUAAACAUGAGGAUCACCCAUGUCAAAAGACAUGAGGAUAUGGAUCGGAAAACGAUCUAGAAGGCAUGGUGCUCC” are 644 nM and 29.6 nM. “UGGUACUAGGGAGGAUAUGGGAAAAUACAUGAGGAUCACCCAUGUUUAAGAAUGCCGAGAGGCAACUAGAAGGCCCUAGUACCU”: the “apparent Kd” value worked out at 16.2 nM under setting [3] and 5.26 nM under setting [4]. Take “UAUAUAAUAUUACACAUGAGGAUCACCCAUGUACAUGGGAUAGAGGAUAUACAAAUAUUAGUGGUGUAGAAGGUUAAUAUAUAU”: the “apparent Kd” value under setting [1] was found to be 266 nM and the “apparent Kd” value under setting [2] is 71 nM. On to “GUAUUUUUACAGAAGGUGUAUUACAUGAGGAUCACCCAUGUAUUAUGGAAUAAAGUUGUUAUUUACAAGGAUAUGUACUAUUUU”, for which the “apparent Kd” value is, setting by setting: under setting [3], 19.3 nM; under setting [4], 14.8 nM. Take “UGUGCUGAAGGAUAUGCGUAAGCUCGGUGACGAGCAGGUCUACAUGAGGAUCACCCAUGUAGAAGGUCAGUACU”: the “apparent Kd” value is 15.8 nM under setting [1] and 16 nM under setting [2]. The corresponding values for “UAAGUUGUGGUAGGAUAUACUUUAAAUUUCUCUAUCCAUACAUGAGGAUCACCCAUGUUUACAUUGUAGAAGGACCUUUUUGUU” are 24.2 nM and 21.1 nM. “CUUUUGUGAGGAUAUUAGUAGUAAAUAAAUAAAAUUACUACUGAGAAGGUACAUGAGGAUCACCCAUGUUCCUC”: the “apparent Kd” value runs as follows: under setting [1], 14.8 nM; under setting [2], 19.3 nM.
